Measured values: ChEMBL document CHEMBL1177683, “Synthesis and pharmacological evaluation of pyrazine N-acylhydrazone derivatives designed as novel analgesic and anti-inflammatory drug candidates” (2010)
Activity calls are given as the source filed them. No cut-off for these calls is given here.

Columns and labels:
Mus musculus [1] = assay: Antinociceptive activity in Swiss mouse assessed as inhibition of acetic acid-induced abdominal constrictions at 100 umol/kg, po administered 40 mins before acetic acid challenge measured for 25 mins relative to control; type: functional; conditions: Abdomen
Summary of the method: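 Mice were dosed at 100 µmol/kg po in arabic gum (10 mL/kg), 40 min before 0.6% v/v acetic acid ip (0.1 mL/10 g). Writhes (abdominal contraction, pelvic rotation, hind-limb extension) were counted for 20 min starting 5 min post-injection. Results are expressed as % inhibition versus vehicle controls. Groups of 6 (control 10), ANOVA/Dunnett.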

Mus musculus [2] = assay: Antiedematogenic activity in Swiss mouse assessed as decrease of capsaicin-induced ear edema weight at 100 umol/kg, po administered 40 mins before capsaicin challenge measured after 30 mins relative to control; set-up: scale not given: the % may be the effect or the level left
Mus musculus [3] = assay: Analgesic activity in Swiss mouse assessed as increase in latency of paw licking at 100 umol/kg, po after 60 mins measured for 60 seconds by hot plate test (reference value: 4.9 +/- 0.5 seconds); type: functional
Mus musculus [4] = assay: Analgesic activity in Swiss mouse assessed as increase in latency of paw licking at 100 umol/kg, po after 90 mins measured for 60 seconds by hot plate test (reference value: 5.9 +/- 0.8 seconds); type: functional
Mus musculus [5] = assay: Analgesic activity in Swiss mouse assessed as increase in latency of paw licking at 100 umol/kg, po after 150 mins measured for 60 seconds by hot plate test (reference value: 5.1 +/- 0.4 seconds); type: functional
Mus musculus [6] = assay: Analgesic activity against formalin-induced acute pain in Swiss mouse assessed inhibition of nociception at 100 umol/kg, po administered 40 mins before formalin challenge measured for 15 to 30 mins relative to control; type: functional
Summary of the method: (§1)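 Mice, 6 per group, received 20 µL of 2.5% formalin (0.92% formaldehyde in saline) into the ventral surface of the right hind paw. Dosing was 100 µmol/kg po in arabic gum vehicle (10 mL/kg), 40 min beforehand. Time spent licking the injected paw was recorded over 0–5 min (neurogenic phase) and 15–30 min (inflammatory phase). Data are mean ± S.E.M., ANOVA/Dunnett versus vehicle.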

Mus musculus [7] = assay: Analgesic activity in Swiss mouse assessed as increase in latency of paw licking at 100 umol/kg, po after 120 mins measured for 60 seconds by hot plate test (reference value: 5.6 +/- 0.5 seconds); type: functional
Mus musculus [8] = assay: Antiedematogenic activity in Swiss mouse assessed as inhibition of capsaicin-induced ear edema at 100 umol/kg, po administered 40 mins before capsaicin challenge measured after 30 mins relative to control
Mus musculus [9] = assay: Analgesic activity against formalin-induced acute pain in Swiss mouse assessed as decrease of time spent in paw licking at 100 umol/kg, po administered 40 mins before formalin challenge measured for 15 to 30 mins; type: functional, organism-based; summary of the method: as §1
Mus musculus [10] = assay: Analgesic activity against formalin-induced acute pain in Swiss mouse assessed as decrease of time spent in paw licking at 100 umol/kg, po administered 40 mins before formalin challenge measured for 0 to 5 mins; type: functional, organism-based
Summary of the method: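 Male or female adult Swiss mice (20–30 g, 6–8 weeks), groups of 6, dosed orally in arabic gum vehicle (10 mL/kg) 40 min before 20 µL of 2.5% formalin (0.92% formaldehyde in saline) into ventral surface of right hind paw. Paw-licking time recorded 0–5 min (neurogenic phase) after injection; mean ± S.E.M. versus vehicle controls, ANOVA with Dunnett test.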

Rattus norvegicus [11] = assay: Antiinflammatory effect in complete Freund's adjuvant-induced Wistar rat arthritis model assessed as inhibition of paw edema at 100 umol/kg, po daily once administered on day 14 post adjuvant challenge measured on day 17 post adjuvant challenge; type: functional, organism-based
Summary of the method: (§2)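 Wistar rats (130–170 g) received 0.1 mL complete Freund's adjuvant into the right paw. On day 13, arthritic rats were grouped (n=6) with matched scores. Dosing was 100 µmol/kg po daily from day 14 to 21, with arabic gum vehicle (10 mL/kg) for controls. Paw volume was measured by […] on days 1 and 14–21. Data are mean ± S.E.M., ANOVA/Dunnett.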

Rattus norvegicus [12] = assay: Antiinflammatory effect in complete Freund's adjuvant-induced Wistar rat arthritis model assessed as inhibition of paw edema at 100 umol/kg, po daily once administered on day 14 post adjuvant challenge measured on day 16 post adjuvant challenge; type: functional, organism-based; summary of the method: as §2
Rattus norvegicus [13] = assay: Antiinflammatory effect in complete Freund's adjuvant-induced Wistar rat arthritis model assessed as inhibition of paw edema at 100 umol/kg, po daily once administered on day 14 post adjuvant challenge measured on day 21 post adjuvant challenge; type: functional, organism-based; summary of the method: as §2

Structure (SMILES) | inhibition in vivo at 100 µmol/kg (Mus musculus [1]) [%] | Activity (Mus musculus [2]) [%] | Time (Mus musculus [3]) [s] | Time (Mus musculus [4]) [s] | Time (Mus musculus [5]) [s] | inhibition in vivo at 100 µmol/kg (Mus musculus [6]) [%] | Time (Mus musculus [7]) [s] | inhibition in vivo at 100 µmol/kg (Mus musculus [8]) [%] | Activity (Mus musculus [9]) | Activity (Mus musculus [10]) | Activity (Rattus norvegicus [11]) | Activity (Rattus norvegicus [12]) | Activity (Rattus norvegicus [13])
COc1cc(/C=N/NC(=O)c2cnccn2)ccc1O | 47 | 21.3 | 2.6 | 3.2 | 4.4 | 31.8 | 3.4 | 63.5 |  |  |  |  | 
COc1ccc(/C=N/NC(=O)c2cnccn2)cc1OC | 73.6 | 29.5 | 4.8 | 4.2 | 3.8 | 29.1 | 6.3 | 49.6 |  |  |  |  | 
CC(C)c1ccc(/C=N/NC(=O)c2nc3ccccc3nc2-c2ccccc2)cc1 | 77.3 | 30.7 | 4.6 | 5 | 4.3 | 66.5 | 5.4 | 47.5 |  |  |  |  | 
O=C(N/N=C/c1c2ccccc2cc2ccccc12)c1cnccn1 | 33.6 | 26.5 | 3.7 | 6.2 | 6.6 | 45.8 | 5.6 | 54.7 |  |  |  |  | 
O=C(N/N=C/c1ccncc1)c1cnccn1 | 40.4 | 45.7 | 3.5 | 3.2 | 4.5 | 58.4 | 5.4 | 32.3 | Active |  |  |  | 
Cc1ccc(-c2cc(C(F)(F)F)nn2-c2ccc(S(N)(=O)=O)cc2)cc1 [CELECOXIB] | 56.9 | 25.5 | 5.5 | 5.7 | 3.8 | 68.4 | 4.4 | 56.4 |  |  |  |  | 
O=C(N/N=C/c1ccc2ccccc2c1)c1cnccn1 | 68.4 | 37.8 | 2.8 | 3.5 | 4.5 | 68 | 4.4 | 35.4 |  |  |  |  | 
O=C(N/N=C/c1ccc(F)cc1)c1cnccn1 | 74.5 | 39.1 | 4.6 | 5.4 | 3.1 | 72.3 | 4.8 | 33.1 | Active |  |  |  | 
O=C(N/N=C/c1ccc(-c2ccccc2)cc1)c1cnccn1 | 57.3 | 32.9 | 2.7 | 3.5 | 4.5 | 46.9 | 4 | 47.7 | Active |  |  |  | 
O=C(N/N=C/c1ccccc1O)c1cnccn1 | 73.1 | 33.9 | 4 | 5.2 | 5.2 | 16.2 | 6.4 | 42 |  | Active |  |  | 
CC(C)c1ccc(/C=N/NC(=O)c2cnccn2)cc1 | 67.6 | 31.2 | 3.3 | 4.7 | 4.6 | 66.5 | 5.2 | 46.6 | Active |  |  |  | 
O=C(N/N=C/c1ccc(C(F)(F)F)cc1)c1cnccn1 | 54.5 | 30.2 | 3.1 | 3.9 | 4 | 27.7 | 2.4 | 48.3 |  |  |  |  | 
COc1cc(/C=N/NC(=O)c2cnccn2)cc(OC)c1OC | 97.1 | 17.6 | 4 | 4.8 | 5.3 | 86 | 4.3 | 70 | Active |  | Active | Active | Active
O=C(N/N=C/c1ccccc1)c1cnccn1 | 42.4 | 40.6 | 4.4 | 4.2 | 5.2 | 60.8 | 4 | 30.5 | Active |  |  |  | 
COc1ccc(/C=N/NC(=O)c2cnccn2)cc1O | 64.8 | 42.8 | 2 | 4 | 4.7 | 14.7 | 1.9 | 27 |  |  |  |  | 
O=C1CCC(N2C(=O)c3ccccc3C2=O)C(=O)N1 (configuration not stated) [THALIDOMIDE] | 73.3 | 46.6 | 4.8 | 7.5 | 5.9 | 66.7 | 6.8 | 25.2 |  |  | Active | Active | Active
O=C(N/N=C/c1ccc(O)cc1)c1cnccn1 | 61.4 | 33.7 | 3.1 | 3.4 | 4 | 16.7 | 5.3 | 42.3 |  |  |  |  | 
CC(C)(C)c1cc(/C=N/NC(=O)c2cnccn2)cc(C(C)(C)C)c1O | 71.6 | 39.5 | 2.7 | 3.4 | 5.4 | 26.8 | 3.4 | 32.3 |  |  |  |  | 
O=C(N/N=C/c1cc(=O)c2ccccc2o1)c1cnccn1 | 86.3 | 26.1 | 2.5 | 3.5 | 4.2 | 52.7 | 6.2 | 55.3 | Active |  |  |  | 
O=C(N/N=C/c1ccc([N+](=O)[O-])cc1)c1cnccn1 | 40.4 | 34 | 3.1 | 5.4 | 4.9 | 44.4 | 4.9 | 41.9 | Active |  |  |  | 
COc1ccc2c(c1)c(CC(=O)O)c(C)n2C(=O)c1ccc(Cl)cc1 [INDOMETHACIN] | 73.1 | 29.7 |  |  |  | 39 |  | 49.3 |  |  |  |  | 
O=C(N/N=C/c1ccccn1)c1cnccn1 | 75.5 | 32.2 | 2.4 | 4.4 | 3 | 56.4 | 4.5 | 44.9 | Active |  |  |  | 
O=C(N/N=C/c1ccc2c(c1)OCO2)c1cnccn1 | 78.2 | 32.3 | 2.4 | 3 | 3.2 | 46.7 | 4.4 | 44.7 | Active |  |  |  | 
